Measurements taken from ChEMBL document CHEMBL1221191, “Inhibitors of Polo-like kinase reveal roles in spindle-pole maintenance” (Nat Chem Biol, 2006).
Active and inactive are the calls of the source. The rule behind the calls is not given here.

How the values were obtained:
[1] = target: Serine/threonine-protein kinase PLK1 (Homo sapiens, UniProt P53350)
[2] = system: S2; test: Inhibition of Plk1 in Drosophila melanogaster S2 cells at 20 nM; type: cell-based
[3] = target: Aurora kinase B (Drosophila melanogaster) (UniProt Q9VKN7); test: Inhibition of Aurora B kinase in Drosophila melanogaster assessed as histone H3 phosphorylation at Ser10
[4] = system: S2; test: Antimitotic activity against Drosophila melanogaster S2 cells expressing GFP-tubulin assessed as abnormal spindles at 25 uM; type: functional, cell-based
Procedure, shortened: (§1)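 Drosophila S2 cells exposed to 10 μM (24 h, fixed) or 25 μM (added at time 0 to cells already in mitosis) of compound, with 0.1% DMSO control. Fixed cells immunostained for α-tubulin, γ-tubulin and DNA. Live cells expressing GFP-tubulin filmed by spinning-disk confocal time-lapse at 25 ± 1 °C to follow spindle behaviour.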

[5] = target: Mitogen-activated protein kinase 11 (Homo sapiens, UniProt Q15759); test: Inhibition of SAPK2
[6] = system: HeLa; test: Antitumor activity against human HeLa cells assessed as shortened mitotic spindles at 10 uM after 24 hrs by immunostaining relative to control; type: functional, cell-based
Procedure, shortened: (§2)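 HeLa cells treated 24 h with 10 or 25 μM compound or 0.1% DMSO, then fixed and stained for α-tubulin, γ-tubulin and DNA. Spindle length taken as pole-to-pole distance. Microtubule density judged from the immunostained spindles.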

[7] = Inhibition of CK2
[8] = system: S2; test: Antimitotic activity against Drosophila melanogaster S2 cells assessed as collapsed spindles at 25 uM; type: functional, cell-based
Procedure, shortened: as §1

[9] = target: RAC-alpha serine/threonine-protein kinase (Homo sapiens, UniProt P31749); test: Inhibition of Akt
[10] = system: S2; test: Antimitotic activity against Drosophila melanogaster S2 cells assessed as loss of MPM2 epitope from centrosome at 20 nM by immunostaining; type: functional, cell-based
Procedure, shortened: (§3)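 Centrosomes partially purified from Drosophila embryos, some stripped with 1 M KI. Compound (10 or 20 nM; 0.1% DMSO carrier) incubated 20 min at 25 °C with centrosomes or with high-speed embryonic cytoplasmic supernatant, then microtubule nucleation assayed with rhodamine-labelled tubulin. Staining for γ-tubulin, MPM2 epitope, Asp and centrosomin. MPM2 also checked by western blot of treated supernatant.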

[11] = target: Cyclin-dependent kinase 2/cyclin E1 (Homo sapiens, UniProt P24941); test: Inhibition of CDK2/Cyclin E; type: protein-complex assay
[12] = system: HT-29; test: Cytotoxicity against human HT-29 cells assessed as mitotic progression after 72 hrs by MTT assay; type: functional, cell-based; conditions: HT-29, 72 h
[13] = target: Cyclin-dependent kinase 1/cyclin B1 (Homo sapiens, UniProt P06493); test: Inhibition of CDK1/Cyclin B; type: protein-complex assay
[14] = system: S2; test: Antimitotic activity against Drosophila melanogaster S2 cells assessed as nucleated microtubule at 10 nM; type: functional, cell-based
Procedure, shortened: as §3

[15] = Inhibition of CamK2
[16] = system: HeLa; test: Antitumor activity against human HeLa cells assessed as shortened mitotic spindles at 25 uM after 24 hrs by immunostaining relative to control; type: functional, cell-based
Procedure, shortened: as §2

[17] = system: Drosophila melanogaster; test: Inhibition of […]-mediated Asp protein recruitment in Drosophila melanogaster S2 at 20 nM in presence of high-speed supernatant of syncytial embryo cytoplasam
Procedure, shortened: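 Centrosomes partially purified from D. melanogaster embryos were salt-stripped with 1 M KI. They were then incubated with rhodamine-labeled tubulin and high-speed embryonic cytoplasmic supernatant. The supernatant was pretreated with compound (20 nM) or 0.1% DMSO for 20 min at 25 °C. Preparations were immunostained for centrosomin, γ-tubulin, Asp and the MPM2 phosphoepitope, and microtubule nucleation was scored.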

[18] = system: S2; test: Antimitotic activity against Drosophila melanogaster S2 cells cytosolic extract assessed as loss of MPM2 epitope; type: functional, cell-based
Procedure, shortened: as §3

[19] = target: CDK9/cyclin T1 (Homo sapiens, UniProt P50750); test: Inhibition of CDK9/Cyclin T; type: protein-complex assay
[20] = system: S2; test: Antimitotic activity against Drosophila melanogaster S2 cells assessed as nucleated microtubule at 20 nM; type: functional, cell-based
Procedure, shortened: as §3

[21] = target: Tyrosine-protein kinase ABL1 (Homo sapiens, UniProt P00519); test: Inhibition of Abl
[22] = system: S2; test: Antimitotic activity against Drosophila melanogaster S2 cells assessed as loss of gamma-tubulin at 20 nM by immunostaining; type: functional, cell-based
Procedure, shortened: as §3

[23] = system: HeLa; test: Cytotoxicity against human HeLa cells assessed as mitotic progression after 72 hrs by MTT assay; type: functional, cell-based
[24] = Inhibition of MAPK/ERK
[25] = system: HeLa; test: Antitumor activity against human HeLa cells assessed as change in kinetochore microtubules density at 25 uM after 24 hrs by immunostaining relative to control; type: functional, cell-based
Procedure, shortened: as §2

[26] = target: Aurora kinase A (Homo sapiens, UniProt O14965); test: Inhibition of Aurora A
[27] = system: S2; test: Inhibition of […]-mediated gamma-TuRc recruitment in Drosophila melanogaster S2 cells at 20 nM in presence of high-speed supernatant of syncytial embryo cytoplasam; type: cell-based
Procedure, shortened: as §3

[28] = target: Cyclin-dependent kinase 4/cyclin D1 (Homo sapiens, UniProt P11802); test: Inhibition of CDK4/Cyclin D1; type: protein-complex assay
[29] = target: Glycogen synthase kinase-3 alpha (Homo sapiens, UniProt P49840); test: Inhibition of GSK3alpha
[30] = Inhibition of P70S6K
[31] = Inhibition of PKA
[32] = target: Protein kinase C alpha type (Homo sapiens, UniProt P17252); test: Inhibition of PKCalpha
[33] = target: Cyclin-dependent kinase 7/ cyclin H (Homo sapiens, UniProt P50613); test: Inhibition of CDK7/Cyclin H; type: protein-complex assay
[34] = Antimitotic activity against Drosophila melanogaster S2 cells assessed as bipolar spindles at 10 uM after 24 hrs by immunostaining relative to control; type: functional
Procedure, shortened: as §1

[35] = system: A549; test: Cytotoxicity against human A549 cells assessed as mitotic progression after 72 hrs by MTT assay; type: functional, cell-based; conditions: A549, 72 h
[36] = system: S2; test: Antimitotic activity against Drosophila melanogaster S2 cells assessed as nucleated microtubule at 20 nM in presence of high speed cytoplasmic supernatant; type: functional, cell-based
Procedure, shortened: as §3

[37] = target: Cyclin-dependent kinase 2/cyclin A (Homo sapiens, UniProt P24941); test: Inhibition of CDK2/Cyclin A; type: protein-complex assay
[38] = target: Protein kinase C gamma type (Homo sapiens) (UniProt P05129); test: Residual activity of PKCgamma at 100 uM relative to control
[39] = target: Fibroblast growth factor receptor 3 (Homo sapiens) (UniProt P22607); test: Residual activity of FGFR3 at 100 uM relative to control
[40] = target: Mitogen-activated protein kinase 9 (Homo sapiens) (UniProt P45984); test: Residual activity of JNK2alpha2 at 100 uM relative to control
[41] = target: Tyrosine-protein kinase CSK (Homo sapiens) (UniProt P41240); test: Inhibition of CSK at 100 uM relative to control; values are per cent of control
[42] = target: Cyclin-dependent kinase 2/cyclin E1 (Homo sapiens) (UniProt P24864+P24941); test: Residual activity of CDK2/E at 100 uM relative to control
[43] = target: Tyrosine-protein kinase CSK (Homo sapiens) (UniProt P41240); test: Inhibition of CSK at 100 uM
[44] = target: Insulin receptor (Homo sapiens) (UniProt P06213); test: Residual activity of IR at 100 uM relative to control
[45] = target: Dual specificity mitogen-activated protein kinase kinase 6 (Homo sapiens) (UniProt P52564); test: Residual activity of MKK6 at 100 uM relative to control
[46] = target: Inhibitor of nuclear factor kappa-B kinase subunit alpha (Homo sapiens) (UniProt O15111); test: Residual activity of IKKalpha at 100 uM relative to control
[47] = target: MAP kinase-activated protein kinase 2 (Homo sapiens) (UniProt P49137); test: Residual activity of MAPKAP-K2 at 100 uM relative to control
[48] = target: Insulin-like growth factor 1 receptor (Homo sapiens) (UniProt P08069); test: Residual activity of IGF-1R at 100 uM relative to control
[49] = target: Tyrosine-protein kinase Yes (Homo sapiens) (UniProt P07947); test: Residual activity of Yes at 100 uM relative to control
[50] = target: Platelet-derived growth factor receptor alpha (Homo sapiens) (UniProt P16234); test: Residual activity of PDGFRalpha at 100 uM relative to control
[51] = target: Protein kinase C beta type (Homo sapiens) (UniProt P05771); test: Residual activity of PKCbeta2 at 100 uM relative to control
[52] = Residual activity of SAPK2b at 100 uM relative to control
[53] = target: Ribosomal protein S6 kinase alpha-5 (Homo sapiens) (UniProt O75582); test: Residual activity of MSK1 at 100 uM relative to control
[54] = target: Ribosomal protein S6 kinase alpha-3 (Homo sapiens) (UniProt P51812); test: Residual activity of Rsk2 at 100 uM relative to control
[55] = target: RAF proto-oncogene serine/threonine-protein kinase (Homo sapiens) (UniProt P04049); test: Residual activity of c-RAF at 100 uM relative to control
[56] = target: Mitogen-activated protein kinase 12 (Homo sapiens) (UniProt P53778); test: Residual activity of SAPK3 at 100 uM relative to control
[57] = target: Dual specificity mitogen-activated protein kinase kinase 1 (Homo sapiens) (UniProt Q02750); test: Residual activity of MEK1 at 100 uM relative to control
[58] = target: Serine/threonine-protein kinase Chk1 (Homo sapiens) (UniProt O14757); test: Residual activity of Chk1 at 100 uM relative to control
[59] = target: Serine/threonine-protein kinase Chk2 (Homo sapiens) (UniProt O96017); test: Residual activity of Chk2 at 100 uM relative to control

Chain of Serine/threonine-protein kinase PLK1 (P53350 whole entry): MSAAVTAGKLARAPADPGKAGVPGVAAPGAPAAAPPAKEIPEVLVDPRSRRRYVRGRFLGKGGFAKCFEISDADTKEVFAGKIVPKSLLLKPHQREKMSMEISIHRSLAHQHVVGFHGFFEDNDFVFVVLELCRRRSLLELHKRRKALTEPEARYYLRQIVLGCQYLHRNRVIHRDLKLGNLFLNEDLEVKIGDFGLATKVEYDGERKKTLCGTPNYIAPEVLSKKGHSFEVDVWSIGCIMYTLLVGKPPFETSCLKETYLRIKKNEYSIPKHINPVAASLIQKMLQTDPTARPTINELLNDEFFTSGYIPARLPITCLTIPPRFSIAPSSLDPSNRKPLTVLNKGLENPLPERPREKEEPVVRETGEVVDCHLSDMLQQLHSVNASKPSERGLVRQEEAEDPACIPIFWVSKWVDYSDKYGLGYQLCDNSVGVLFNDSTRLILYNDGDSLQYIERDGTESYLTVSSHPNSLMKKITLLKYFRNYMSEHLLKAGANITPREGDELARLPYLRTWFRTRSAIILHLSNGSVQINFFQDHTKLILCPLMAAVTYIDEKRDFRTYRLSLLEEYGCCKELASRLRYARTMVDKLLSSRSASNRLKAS
Chain of Glycogen synthase kinase-3 alpha (P49840 whole entry): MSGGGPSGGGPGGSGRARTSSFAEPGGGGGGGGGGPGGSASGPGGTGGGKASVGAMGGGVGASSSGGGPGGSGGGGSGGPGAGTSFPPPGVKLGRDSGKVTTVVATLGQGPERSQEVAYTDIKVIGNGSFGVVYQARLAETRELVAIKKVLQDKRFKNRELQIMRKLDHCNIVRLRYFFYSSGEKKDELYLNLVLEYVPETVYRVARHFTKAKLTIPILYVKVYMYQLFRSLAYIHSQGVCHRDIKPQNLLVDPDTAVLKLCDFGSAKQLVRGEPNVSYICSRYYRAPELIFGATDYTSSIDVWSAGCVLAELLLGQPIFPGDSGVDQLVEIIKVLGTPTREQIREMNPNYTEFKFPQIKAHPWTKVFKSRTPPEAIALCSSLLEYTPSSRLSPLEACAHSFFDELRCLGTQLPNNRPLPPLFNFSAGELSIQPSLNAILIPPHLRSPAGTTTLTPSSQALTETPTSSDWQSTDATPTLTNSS
Chain of Cyclin-dependent kinase 7/ cyclin H (P51946 whole entry): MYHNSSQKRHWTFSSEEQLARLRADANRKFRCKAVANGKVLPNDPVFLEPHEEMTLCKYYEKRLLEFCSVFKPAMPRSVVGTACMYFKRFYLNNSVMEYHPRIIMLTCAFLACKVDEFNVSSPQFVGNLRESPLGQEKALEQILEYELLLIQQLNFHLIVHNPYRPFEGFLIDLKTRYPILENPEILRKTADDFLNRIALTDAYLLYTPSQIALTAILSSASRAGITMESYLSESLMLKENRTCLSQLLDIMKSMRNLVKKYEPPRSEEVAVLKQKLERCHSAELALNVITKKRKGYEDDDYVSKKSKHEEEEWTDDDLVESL
Chain of Cyclin-dependent kinase 7/ cyclin H (P50613 whole entry): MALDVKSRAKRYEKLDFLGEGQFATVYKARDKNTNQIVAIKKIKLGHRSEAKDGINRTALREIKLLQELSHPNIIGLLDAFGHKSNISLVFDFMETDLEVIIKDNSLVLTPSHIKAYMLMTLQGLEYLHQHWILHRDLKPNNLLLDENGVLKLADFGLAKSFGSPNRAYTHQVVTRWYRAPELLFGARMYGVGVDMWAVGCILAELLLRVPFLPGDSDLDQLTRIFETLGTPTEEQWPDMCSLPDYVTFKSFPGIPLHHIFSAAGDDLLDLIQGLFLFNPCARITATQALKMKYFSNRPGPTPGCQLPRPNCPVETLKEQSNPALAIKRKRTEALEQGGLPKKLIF
Chain of CDK9/cyclin T1 (O60563 whole entry): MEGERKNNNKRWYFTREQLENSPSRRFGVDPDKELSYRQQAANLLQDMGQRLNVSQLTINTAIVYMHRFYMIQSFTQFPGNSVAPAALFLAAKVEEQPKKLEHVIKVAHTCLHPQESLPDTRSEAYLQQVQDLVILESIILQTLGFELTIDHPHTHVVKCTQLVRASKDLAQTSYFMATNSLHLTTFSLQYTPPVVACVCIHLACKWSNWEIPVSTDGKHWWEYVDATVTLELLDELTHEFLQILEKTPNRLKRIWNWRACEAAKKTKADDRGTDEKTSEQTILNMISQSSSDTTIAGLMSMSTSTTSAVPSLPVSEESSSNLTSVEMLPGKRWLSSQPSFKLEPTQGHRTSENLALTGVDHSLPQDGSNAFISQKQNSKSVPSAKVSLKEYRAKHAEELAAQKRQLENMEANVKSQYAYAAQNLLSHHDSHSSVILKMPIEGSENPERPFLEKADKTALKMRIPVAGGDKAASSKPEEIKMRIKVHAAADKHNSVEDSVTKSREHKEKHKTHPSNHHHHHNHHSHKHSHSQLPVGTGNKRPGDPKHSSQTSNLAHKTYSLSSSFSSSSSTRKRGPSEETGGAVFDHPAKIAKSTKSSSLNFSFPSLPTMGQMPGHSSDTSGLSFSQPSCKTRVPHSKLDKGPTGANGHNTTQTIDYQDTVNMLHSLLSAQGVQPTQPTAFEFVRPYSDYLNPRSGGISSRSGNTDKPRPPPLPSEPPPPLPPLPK
Chain of CDK9/cyclin T1 (P50750 whole entry): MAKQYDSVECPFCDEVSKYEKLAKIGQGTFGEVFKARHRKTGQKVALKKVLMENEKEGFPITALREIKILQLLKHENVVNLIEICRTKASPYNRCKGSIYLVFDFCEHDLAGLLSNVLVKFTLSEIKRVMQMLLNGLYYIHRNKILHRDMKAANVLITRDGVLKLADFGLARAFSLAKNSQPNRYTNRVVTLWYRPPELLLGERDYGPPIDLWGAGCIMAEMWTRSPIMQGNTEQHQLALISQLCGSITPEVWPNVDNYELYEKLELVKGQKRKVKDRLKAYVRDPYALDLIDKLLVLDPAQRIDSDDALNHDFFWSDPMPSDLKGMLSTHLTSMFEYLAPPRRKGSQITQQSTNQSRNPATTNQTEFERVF
Chain of Tyrosine-protein kinase ABL1 (P00519 whole entry): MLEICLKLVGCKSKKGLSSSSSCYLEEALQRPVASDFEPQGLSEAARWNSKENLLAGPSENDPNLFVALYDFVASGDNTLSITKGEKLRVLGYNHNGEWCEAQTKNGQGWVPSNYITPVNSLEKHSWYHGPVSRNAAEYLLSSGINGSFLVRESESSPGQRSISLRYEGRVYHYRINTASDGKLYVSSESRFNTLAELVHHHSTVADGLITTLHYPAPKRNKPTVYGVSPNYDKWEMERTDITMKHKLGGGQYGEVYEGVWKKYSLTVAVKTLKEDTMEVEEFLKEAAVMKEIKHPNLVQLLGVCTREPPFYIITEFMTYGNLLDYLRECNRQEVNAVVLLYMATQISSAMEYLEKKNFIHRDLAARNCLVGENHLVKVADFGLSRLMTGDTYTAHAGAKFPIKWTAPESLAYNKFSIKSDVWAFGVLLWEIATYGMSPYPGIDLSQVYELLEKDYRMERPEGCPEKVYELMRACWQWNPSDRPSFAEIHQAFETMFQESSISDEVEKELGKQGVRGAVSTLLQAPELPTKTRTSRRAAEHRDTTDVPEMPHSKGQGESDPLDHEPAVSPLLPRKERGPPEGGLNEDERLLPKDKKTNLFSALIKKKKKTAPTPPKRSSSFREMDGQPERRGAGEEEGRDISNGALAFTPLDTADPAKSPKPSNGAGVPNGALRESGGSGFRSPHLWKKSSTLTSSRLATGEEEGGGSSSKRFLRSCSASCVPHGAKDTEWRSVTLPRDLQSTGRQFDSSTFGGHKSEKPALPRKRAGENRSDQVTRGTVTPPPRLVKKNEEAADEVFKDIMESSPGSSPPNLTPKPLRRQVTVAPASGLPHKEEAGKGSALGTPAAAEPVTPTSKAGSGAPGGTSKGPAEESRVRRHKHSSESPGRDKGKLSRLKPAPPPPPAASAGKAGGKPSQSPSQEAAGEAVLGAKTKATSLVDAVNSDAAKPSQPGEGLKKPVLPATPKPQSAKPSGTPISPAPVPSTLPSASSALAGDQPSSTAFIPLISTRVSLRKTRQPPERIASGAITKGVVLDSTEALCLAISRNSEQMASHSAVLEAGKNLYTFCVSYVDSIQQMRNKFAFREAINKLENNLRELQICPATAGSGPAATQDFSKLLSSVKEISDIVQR
Chain of Cyclin-dependent kinase 1/cyclin B1 (P06493 whole entry): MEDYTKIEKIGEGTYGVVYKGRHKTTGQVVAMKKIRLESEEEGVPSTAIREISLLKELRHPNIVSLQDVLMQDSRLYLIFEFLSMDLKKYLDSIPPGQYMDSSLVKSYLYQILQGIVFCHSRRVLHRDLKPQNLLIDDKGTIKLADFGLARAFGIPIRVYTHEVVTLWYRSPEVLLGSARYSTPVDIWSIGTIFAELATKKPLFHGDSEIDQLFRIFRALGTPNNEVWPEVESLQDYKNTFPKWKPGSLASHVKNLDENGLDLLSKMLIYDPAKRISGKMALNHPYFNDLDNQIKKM
Chain of Cyclin-dependent kinase 1/cyclin B1 (P14635 whole entry, further chain): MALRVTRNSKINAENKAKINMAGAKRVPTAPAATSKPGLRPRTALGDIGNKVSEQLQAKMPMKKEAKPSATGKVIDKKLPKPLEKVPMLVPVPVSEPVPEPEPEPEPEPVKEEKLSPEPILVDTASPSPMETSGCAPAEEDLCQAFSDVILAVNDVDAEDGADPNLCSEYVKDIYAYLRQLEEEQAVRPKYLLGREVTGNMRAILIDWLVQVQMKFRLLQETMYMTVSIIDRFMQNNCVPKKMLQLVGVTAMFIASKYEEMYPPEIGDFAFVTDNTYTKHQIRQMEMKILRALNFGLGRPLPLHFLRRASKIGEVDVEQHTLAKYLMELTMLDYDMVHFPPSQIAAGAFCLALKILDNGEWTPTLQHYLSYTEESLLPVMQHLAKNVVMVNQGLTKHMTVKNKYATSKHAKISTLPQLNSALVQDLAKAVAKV

`Cc1nc(N)sc1-c1ccnc(Nc2ccc(O)cc2)n1` showed an IC50 [1] of 25 µM.

With `Cc1nc(C)c(-c2ccnc(Nc3ccc(O)cc3)n2)s1` the IC50 [1] was 5 µM.

`CNc1nc(C)c(-c2ccnc(Nc3ccc(O)cc3)n2)s1` showed an IC50 [1] of 10 µM.

For `NC(=O)c1sc2c([N+](=O)[O-])cc(SC(F)(F)F)cc2[n+]1[O-]` [CYCLAPOLIN 1], the inhibition [2] was “Active”, the inhibition [3] was “inactive” and the Activity [4] was “Active”. For the same compound, the IC50 [5] was greater than 100 µM, the Activity [6] was “Active” and the IC50 [7] was greater than 100 µM. The Activity [8] was “Active”, the IC50 [9] was greater than 100 µM and the Activity [10] was “Active”. For the same compound, the IC50 [11] was greater than 100 µM, the IC50 [12] was 2.8 µM and the IC50 [13] was greater than 100 µM. For the same compound, the Activity [14] was “inactive”, the IC50 [15] was greater than 100 µM and the Activity [16] was “Active”. The inhibition [17] was “inactive”, the Activity [18] was “Active” and the IC50 [19] was greater than 100 µM. For the same compound, the Activity [20] was “Active”, the IC50 [21] was greater than 100 µM and the Activity [22] was “Active”. The IC50 [23] was 14 µM, the IC50 [24] was greater than 100 µM and the Activity [25] was “Active”. For the same compound, the IC50 [26] was greater than 100 µM, the inhibition [27] was “inactive” and the IC50 [28] was greater than 100 µM. It also gave an IC50 [29] greater than 100 µM, an IC50 [30] greater than 100 µM and an IC50 [31] greater than 100 µM. The IC50 [32] was greater than 100 µM, the IC50 [33] was greater than 100 µM and the Activity [34] was 80%. The IC50 [35] was 14 µM, the Activity [36] was “inactive” and the IC50 [37] was greater than 100 µM.

Compound `NC(=O)c1sc2c([N+](=O)[O-])cc(C(F)(F)F)cc2[n+]1[O-]` [CYCLAPOLIN 9] has a residual activity [38] of 117%, an IC50 [5] greater than 100 µM and a residual activity [39] of 83%. It also gave a residual activity [40] of 106%, a residual activity [41] of 45% and an IC50 [7] greater than 100 µM. The residual activity [42] was 88%, the IC50 [9] was greater than 100 µM and the IC50 [11] was greater than 100 µM. It also gave an inhibition [43] of less than 50%, an IC50 [12] of 7.7 µM and an IC50 [13] greater than 100 µM. It also gave a residual activity [44] of 107%, an IC50 [15] greater than 100 µM and a residual activity [45] of 88%. It also gave a residual activity [46] of 115%, an IC50 [19] greater than 100 µM and a residual activity [47] of 96%. For the same compound, the residual activity [48] was 98%, the residual activity [49] was 108% and the IC50 [21] was greater than 100 µM. It also gave a residual activity [50] of 108%, a residual activity [51] of 82% and an IC50 [23] of 6.6 µM. It also gave an IC50 [24] greater than 100 µM, an IC50 [26] greater than 100 µM and an IC50 [28] greater than 100 µM. The residual activity [52] was 94%, the IC50 [29] was greater than 100 µM and the residual activity [53] was 106%. It also gave a residual activity [54] of 105%, a residual activity [55] of 108% and an IC50 [30] greater than 100 µM. The IC50 [31] was greater than 100 µM, the IC50 [32] was greater than 100 µM and the IC50 [33] was greater than 100 µM. The residual activity [56] was 120%, the IC50 [35] was 24.8 µM and the residual activity [57] was 96%. It also gave a residual activity [58] of 111%, a residual activity [59] of 97% and an IC50 [37] greater than 100 µM.

`NNC(=O)c1sc2c([N+](=O)[O-])cc(C(F)(F)F)cc2[n+]1[O-]` [CYCLAPOLIN 10] showed an IC50 [12] of 50.5 µM, an IC50 [23] of 53.6 µM and an IC50 [35] of 72.1 µM.
